The compounds below were run against T1, 3-hydroxy-3-methylglutaryl-coenzyme A reductase (Homo sapiens) (UniProt P04035) (assay: Inhibition of HMG-CoA reductase using HMG-CoA as substrate at 25 uM).
T1 sequence (whole entry): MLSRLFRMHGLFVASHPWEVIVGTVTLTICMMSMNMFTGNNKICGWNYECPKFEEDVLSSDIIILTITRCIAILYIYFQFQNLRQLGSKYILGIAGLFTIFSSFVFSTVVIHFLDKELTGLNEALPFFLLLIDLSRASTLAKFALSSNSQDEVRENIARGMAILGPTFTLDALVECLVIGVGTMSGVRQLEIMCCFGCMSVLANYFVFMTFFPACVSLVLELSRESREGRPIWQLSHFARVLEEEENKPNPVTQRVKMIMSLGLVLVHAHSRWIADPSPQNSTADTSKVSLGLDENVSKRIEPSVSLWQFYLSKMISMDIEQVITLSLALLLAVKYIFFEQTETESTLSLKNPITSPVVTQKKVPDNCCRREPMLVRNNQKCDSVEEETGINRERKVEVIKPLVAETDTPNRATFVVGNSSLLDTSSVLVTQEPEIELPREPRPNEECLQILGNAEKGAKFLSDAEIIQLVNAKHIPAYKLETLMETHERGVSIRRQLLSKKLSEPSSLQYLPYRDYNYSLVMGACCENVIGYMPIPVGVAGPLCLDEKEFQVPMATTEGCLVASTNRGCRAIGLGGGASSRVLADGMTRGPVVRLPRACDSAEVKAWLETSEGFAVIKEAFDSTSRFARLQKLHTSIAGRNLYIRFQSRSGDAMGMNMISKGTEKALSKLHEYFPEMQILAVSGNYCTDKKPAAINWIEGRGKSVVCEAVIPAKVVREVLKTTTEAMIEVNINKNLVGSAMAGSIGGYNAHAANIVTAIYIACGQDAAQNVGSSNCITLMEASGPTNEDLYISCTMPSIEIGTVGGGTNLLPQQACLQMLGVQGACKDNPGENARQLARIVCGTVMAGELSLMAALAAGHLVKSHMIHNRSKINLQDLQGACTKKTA
Method in brief: (§1)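 HMG-CoA reductase kit assay using supplied HMGR enzyme, HMG-CoA substrate, NADPH and assay buffer. Test concentrations were 5, 10, 25, 50 and 100 µM, with % inhibition recorded at each.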

Row | SMILES | inhibition
1 | CC[C@H](C)C(=O)O[C@H]1C[C@@H](C)C=C2C=C[C@H](C)[C@H](CC[C@@H]3C[C@@H](O)CC(=O)O3)[C@H]21 [LOVASTATIN] | 69.1%

What follows are compounds tested on Syrian golden hamster (assay: Antidyslipidemic activity in high fat diet-fed dyslipidemic syrian golden hamster model assessed as decrease in serum total cholesterol level at 10 mg/kg, po administered once daily for 7 days relative to vehicle treated control).
Assay type: functional, Mesocricetus auratus
Parameters: scale not given: the % may be the effect or the level left
Method in brief: (§2)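 Male Golden Syrian hamsters, 12 weeks old, 110 ± 10 g, eight per group, fed high-fat diet plus fructose daily on days 1–10. Oral dosing once daily on days 4–10 in 0.1% gum acacia; HFD-fed vehicle animals served as controls. After the last dose, retro-orbital blood was taken into EDTA and plasma lipids were measured enzymatically on an autoanalyzer. Results are % change versus HFD controls; t-test/ANOVA, p<0.05.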

Row | SMILES | Activity
2 | CC(C)c1c(C(=O)Nc2ccccc2)c(-c2ccccc2)c(-c2ccc(F)cc2)n1CC[C@@H](O)C[C@@H](O)CC(=O)O [ATORVASTATIN] | 25%

The compounds below were run on Syrian golden hamster (assay: Antidyslipidemic activity in high fat diet-fed dyslipidemic syrian golden hamster model assessed as increase in serum ratio of serum HDL/total cholesterol level at 10 mg/kg, po administered once daily for 7 days relative to vehicle treated control).
Assay type: functional, Mesocricetus auratus
Method in brief: as §2

Row | SMILES | Activity
3 | CC(C)c1c(C(=O)Nc2ccccc2)c(-c2ccccc2)c(-c2ccc(F)cc2)n1CC[C@@H](O)C[C@@H](O)CC(=O)O [ATORVASTATIN] | 83%

Each compound was assayed against T1, 3-hydroxy-3-methylglutaryl-coenzyme A reductase (Homo sapiens) (assay: Inhibition of HMG-CoA reductase using HMG-CoA as substrate at 10 uM).
Method in brief: as §1

Row | SMILES | inhibition
4 | CC[C@H](C)C(=O)O[C@H]1C[C@@H](C)C=C2C=C[C@H](C)[C@H](CC[C@@H]3C[C@@H](O)CC(=O)O3)[C@H]21 [LOVASTATIN] | 46.7%

Each compound was assayed against T1, 3-hydroxy-3-methylglutaryl-coenzyme A reductase (Homo sapiens) (assay: Inhibition of HMG-CoA reductase using HMG-CoA as substrate at 50 uM).
Method in brief: as §1

Row | SMILES | inhibition
5 | CC[C@H](C)C(=O)O[C@H]1C[C@@H](C)C=C2C=C[C@H](C)[C@H](CC[C@@H]3C[C@@H](O)CC(=O)O3)[C@H]21 [LOVASTATIN] | 77.3%

These compounds were tested on Syrian golden hamster (assay: Antidyslipidemic activity in high fat diet-fed dyslipidemic syrian golden hamster model assessed as increase in serum HDL level at 10 mg/kg, po administered once daily for 7 days relative to vehicle treated control).
Assay type: functional, Mesocricetus auratus
Method in brief: as §2

Row | SMILES | Activity
6 | CC(C)c1c(C(=O)Nc2ccccc2)c(-c2ccccc2)c(-c2ccc(F)cc2)n1CC[C@@H](O)C[C@@H](O)CC(=O)O [ATORVASTATIN] | 2%

These compounds were tested on Syrian golden hamster (assay: Antidyslipidemic activity in high fat diet-fed dyslipidemic syrian golden hamster model assessed as decrease in serum total cholesterol level at 25 mg/kg, po administered once daily for 7 days relative to vehicle treated control).
Assay type: functional, Mesocricetus auratus
Parameters: scale not given: the % may be the effect or the level left
Method in brief: as §2

Row | SMILES | Activity
7 | CC[C@H](C)C(=O)O[C@H]1C[C@@H](C)C=C2C=C[C@H](C)[C@H](CC[C@@H]3C[C@@H](O)CC(=O)O3)[C@H]21 [LOVASTATIN] | 9%

Each compound was assayed against T1, 3-hydroxy-3-methylglutaryl-coenzyme A reductase (Homo sapiens) (assay: Inhibition of HMG-CoA reductase using HMG-CoA as substrate at 100 uM).
Method in brief: as §1

Row | SMILES | inhibition
8 | CC[C@H](C)C(=O)O[C@H]1C[C@@H](C)C=C2C=C[C@H](C)[C@H](CC[C@@H]3C[C@@H](O)CC(=O)O3)[C@H]21 [LOVASTATIN] | 84.4%

What follows are compounds tested on Syrian golden hamster (assay: Antidyslipidemic activity in high fat diet-fed dyslipidemic syrian golden hamster model assessed as decrease in serum LDL level at 25 mg/kg, po administered once daily for 7 days relative to vehicle treated control).
Assay type: functional, Mesocricetus auratus
Parameters: scale not given: the % may be the effect or the level left
Method in brief: as §2

Row | SMILES | Activity
9 | CC[C@H](C)C(=O)O[C@H]1C[C@@H](C)C=C2C=C[C@H](C)[C@H](CC[C@@H]3C[C@@H](O)CC(=O)O3)[C@H]21 [LOVASTATIN] | 11%

These compounds were tested on Syrian golden hamster (assay: Antidyslipidemic activity in high fat diet-fed dyslipidemic syrian golden hamster model assessed as decrease in serum triglyceride level at 10 mg/kg, po administered once daily for 7 days relative to vehicle treated control).
Assay type: functional, Mesocricetus auratus
Parameters: scale not given: the % may be the effect or the level left
Method in brief: as §2

Row | SMILES | Activity
10 | CC(C)c1c(C(=O)Nc2ccccc2)c(-c2ccccc2)c(-c2ccc(F)cc2)n1CC[C@@H](O)C[C@@H](O)CC(=O)O [ATORVASTATIN] | 67%

What follows are compounds tested against T1, 3-hydroxy-3-methylglutaryl-coenzyme A reductase (Homo sapiens) (assay: Inhibition of HMG-CoA reductase using HMG-CoA as substrate at 5 uM).
Method in brief: as §1

Row | SMILES | inhibition
11 | CC[C@H](C)C(=O)O[C@H]1C[C@@H](C)C=C2C=C[C@H](C)[C@H](CC[C@@H]3C[C@@H](O)CC(=O)O3)[C@H]21 [LOVASTATIN] | 27.5%

The compounds below were run on Syrian golden hamster (assay: Antidyslipidemic activity in high fat diet-fed dyslipidemic syrian golden hamster model assessed as increase in serum ratio of HDL/total cholesterol level at 25 mg/kg, po administered once daily for 7 days relative to vehicle treated control).
Assay type: functional, Mesocricetus auratus
Method in brief: as §2

Row | SMILES | Activity
12 | CC[C@H](C)C(=O)O[C@H]1C[C@@H](C)C=C2C=C[C@H](C)[C@H](CC[C@@H]3C[C@@H](O)CC(=O)O3)[C@H]21 [LOVASTATIN] | 12%

These compounds were tested on Syrian golden hamster (assay: Antidyslipidemic activity in high fat diet-fed dyslipidemic syrian golden hamster model assessed as increase in serum HDL level at 25 mg/kg, po administered once daily for 7 days relative to vehicle treated control).
Assay type: functional, Mesocricetus auratus
Method in brief: as §2

Row | SMILES | Activity
13 | CC[C@H](C)C(=O)O[C@H]1C[C@@H](C)C=C2C=C[C@H](C)[C@H](CC[C@@H]3C[C@@H](O)CC(=O)O3)[C@H]21 [LOVASTATIN] | 3%

What follows are compounds tested on Syrian golden hamster (assay: Antidyslipidemic activity in high fat diet-fed dyslipidemic syrian golden hamster model assessed as decrease in serum LDL level at 10 mg/kg, po administered once daily for 7 days relative to vehicle treated control).
Assay type: functional, Mesocricetus auratus
Parameters: scale not given: the % may be the effect or the level left
Method in brief: as §2

Row | SMILES | Activity
14 | CC(C)c1c(C(=O)Nc2ccccc2)c(-c2ccccc2)c(-c2ccc(F)cc2)n1CC[C@@H](O)C[C@@H](O)CC(=O)O [ATORVASTATIN] | 23%

The compounds below were run on Syrian golden hamster (assay: Antidyslipidemic activity in high fat diet-fed dyslipidemic syrian golden hamster model assessed as decrease in serum triglyceride level at 25 mg/kg, po administered once daily for 7 days relative to vehicle treated control).
Assay type: functional, Mesocricetus auratus
Parameters: scale not given: the % may be the effect or the level left
Method in brief: as §2

Row | SMILES | Activity
15 | CC[C@H](C)C(=O)O[C@H]1C[C@@H](C)C=C2C=C[C@H](C)[C@H](CC[C@@H]3C[C@@H](O)CC(=O)O3)[C@H]21 [LOVASTATIN] | 29%

Reference: ChEMBL document CHEMBL1914346, “Discovery and synthesis of novel substituted benzocoumarins as orally active lipid modulating agents” (Bioorg Med Chem Lett, 2011)
